Laboratory results taken from ChEMBL document CHEMBL3525985, “Regiospecificity and stereospecificity of human UDP-glucuronosyltransferases in the glucuronidation of estriol, 16-epiestriol, 17-epiestriol, and 13-epiestradiol” (Drug Metab Dispos, 2013).
Values belong to the compound of their own block, whether it stands above or below them.

What was measured:
Format in all cases: ADME
[1] = target: T1, UDP-glucuronosyltransferase 1A4 (Homo sapiens, UniProt P22310); test: Drug metabolism assessed as recombinant human C-terminal His-tagged UGT1A4-mediated 17-epiestriol-16-glucuronide formation at 200 uM after 15 to 60 mins by HPLC analysis in presence of UDPGA; conditions: recombinant enzyme
T1 sequence (P22310 whole entry): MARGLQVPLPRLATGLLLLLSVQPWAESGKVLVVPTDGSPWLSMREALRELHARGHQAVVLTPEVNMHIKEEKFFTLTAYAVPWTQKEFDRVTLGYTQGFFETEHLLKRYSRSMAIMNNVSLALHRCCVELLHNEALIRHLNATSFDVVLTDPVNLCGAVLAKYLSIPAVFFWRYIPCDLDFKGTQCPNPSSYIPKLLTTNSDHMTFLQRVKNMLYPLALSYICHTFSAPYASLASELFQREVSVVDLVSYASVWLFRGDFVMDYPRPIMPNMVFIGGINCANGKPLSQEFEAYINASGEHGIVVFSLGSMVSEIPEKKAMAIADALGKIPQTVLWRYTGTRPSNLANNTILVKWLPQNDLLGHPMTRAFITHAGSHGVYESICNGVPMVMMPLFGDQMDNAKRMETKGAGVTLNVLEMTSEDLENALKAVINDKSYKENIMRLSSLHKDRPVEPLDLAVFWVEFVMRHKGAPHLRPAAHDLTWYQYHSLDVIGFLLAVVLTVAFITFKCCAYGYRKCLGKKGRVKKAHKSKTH
Outline: (§1)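 Screening at a single substrate concentration of 200 μM, in triplicate. The reaction used 5 or 50 µg of UGT-enriched insect cell membranes in 50 mM phosphate pH 7.4 with 10 mM MgCl₂ and 5 mM UDPGA, 10% final DMSO. Incubation was 15–60 min at 37°C. Perchloric acid stopped the reaction and supernatants were analysed by HPLC. Controls lacked UDPGA. Rates were normalized to relative UGT expression level.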

[2] = Drug metabolism in human intestine microsomes assessed as 17-epiestriol-16-glucuronide formation after 15 to 60 mins by Michaelis-Menten equation analysis in presence of UDPGA
Outline: (§2)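 Pooled human intestine microsomes (6 donors), 0.5 or 10 µg, with alamethicin at 5% of total protein. Incubated with 50 mM phosphate pH 7.4, 10 mM MgCl₂, 5 mM UDPGA and 10% DMSO for 15–60 min at 37°C. Each glucuronide regioisomer quantified by HPLC, in triplicate, with substrate consumption at or below 10%.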

[3] = Drug metabolism in human intestine microsomes assessed as 17-epiestriol-17-glucuronide formation after 15 to 60 mins by Michaelis-Menten equation analysis in presence of UDPGA; outline: as §2
[4] = target: T2, UDP-glucuronosyltransferase 2A1 (Homo sapiens, UniProt P0DTE4); test: Drug metabolism assessed as recombinant human C-terminal His-tagged UGT2A1-mediated 17-epiestriol-17-glucuronide formation at 5 mg after 5 hrs by NMR spectroscopic analysis in presence of UDPGA
T2 sequence (P0DTE4 whole entry): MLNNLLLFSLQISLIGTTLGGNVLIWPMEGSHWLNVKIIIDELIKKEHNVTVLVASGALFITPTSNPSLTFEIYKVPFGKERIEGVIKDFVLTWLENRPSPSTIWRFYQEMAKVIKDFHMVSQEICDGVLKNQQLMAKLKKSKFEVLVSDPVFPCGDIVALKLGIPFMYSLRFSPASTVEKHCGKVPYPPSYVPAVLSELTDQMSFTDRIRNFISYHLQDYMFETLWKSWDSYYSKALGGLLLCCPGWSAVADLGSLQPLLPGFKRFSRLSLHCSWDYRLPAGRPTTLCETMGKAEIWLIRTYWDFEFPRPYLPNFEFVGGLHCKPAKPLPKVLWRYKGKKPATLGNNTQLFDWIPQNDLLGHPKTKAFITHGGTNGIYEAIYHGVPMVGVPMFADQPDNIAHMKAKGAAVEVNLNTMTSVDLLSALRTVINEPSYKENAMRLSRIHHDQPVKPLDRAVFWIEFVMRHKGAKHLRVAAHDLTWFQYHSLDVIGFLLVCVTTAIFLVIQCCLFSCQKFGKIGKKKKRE

[5] = target: T3, UDP-glucuronosyltransferase 2B15 (Homo sapiens, UniProt P54855); test: Drug metabolism assessed as recombinant human C-terminal […]-mediated 16-epiestriol-3-glucuronide formation after 15 to 60 mins by Michaelis-Menten equation analysis in presence of UDPGA; conditions: recombinant enzyme
T3 sequence (P54855 whole entry): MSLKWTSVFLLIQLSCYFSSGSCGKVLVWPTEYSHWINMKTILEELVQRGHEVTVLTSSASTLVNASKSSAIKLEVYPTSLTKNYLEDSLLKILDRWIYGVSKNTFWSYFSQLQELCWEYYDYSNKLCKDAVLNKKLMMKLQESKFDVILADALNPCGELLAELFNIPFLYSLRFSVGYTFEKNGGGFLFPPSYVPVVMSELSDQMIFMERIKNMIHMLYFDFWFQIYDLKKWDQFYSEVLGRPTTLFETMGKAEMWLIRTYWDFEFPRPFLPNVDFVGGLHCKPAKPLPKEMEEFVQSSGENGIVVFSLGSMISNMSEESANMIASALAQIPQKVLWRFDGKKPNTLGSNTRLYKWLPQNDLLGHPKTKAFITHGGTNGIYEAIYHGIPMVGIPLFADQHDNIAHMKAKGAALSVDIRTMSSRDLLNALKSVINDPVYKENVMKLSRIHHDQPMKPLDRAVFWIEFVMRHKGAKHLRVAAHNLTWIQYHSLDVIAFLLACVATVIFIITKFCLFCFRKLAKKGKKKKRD

[6] = target: T4, UDP-glucuronosyltransferase 1A1 (Homo sapiens, UniProt P22309); test: Drug metabolism assessed as recombinant human C-terminal His-tagged UGT1A1-mediated estradiol-3-glucuronide formation at 200 uM after 15 to 60 mins by HPLC analysis in presence of UDPGA; conditions: recombinant enzyme; outline: as §1
T4 sequence (P22309 whole entry): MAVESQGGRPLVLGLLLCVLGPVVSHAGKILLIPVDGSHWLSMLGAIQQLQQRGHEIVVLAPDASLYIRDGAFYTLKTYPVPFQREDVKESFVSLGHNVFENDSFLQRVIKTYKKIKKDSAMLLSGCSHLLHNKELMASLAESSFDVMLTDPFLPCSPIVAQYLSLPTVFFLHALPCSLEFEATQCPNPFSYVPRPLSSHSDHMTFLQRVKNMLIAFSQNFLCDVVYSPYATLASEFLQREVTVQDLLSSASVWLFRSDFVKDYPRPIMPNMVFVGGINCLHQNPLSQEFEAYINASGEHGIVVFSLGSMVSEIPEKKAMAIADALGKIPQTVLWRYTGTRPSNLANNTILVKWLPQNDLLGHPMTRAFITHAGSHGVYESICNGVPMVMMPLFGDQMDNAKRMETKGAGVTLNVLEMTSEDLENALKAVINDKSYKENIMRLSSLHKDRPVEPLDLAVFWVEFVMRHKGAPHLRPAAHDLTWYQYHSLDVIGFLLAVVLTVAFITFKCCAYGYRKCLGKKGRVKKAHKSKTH

Drug metabolism [1]: metabolite_detected | Km [2]: 820 µM | Vmax [2]: 266 pmol/min/mg | Km [3]: 1.3 µM | Vmax [3]: 1633 pmol/min/mg | Drug metabolism [4]: metabolite_detected
SMILES: C[C@]12CC[C@@H]3c4ccc(O)cc4CC[C@H]3[C@@H]1C[C@@H](O)[C@H]2O

Drug metabolism [5]: 0.5 pmol/min/mg
SMILES: C[C@]12CC[C@@H]3c4ccc(O)cc4CC[C@H]3[C@@H]1C[C@H](O)[C@@H]2O [EPIESTRIOL]

Drug metabolism [6]: metabolite_detected
SMILES: C[C@]12CC[C@@H]3c4ccc(O)cc4CC[C@H]3[C@@H]1CC[C@@H]2O [ESTRADIOL]
